In experiment [1] the target is T1, Oxysterols receptor LXR-alpha (Homo sapiens, UniProt Q13133).
T1 sequence (Q13133 whole entry): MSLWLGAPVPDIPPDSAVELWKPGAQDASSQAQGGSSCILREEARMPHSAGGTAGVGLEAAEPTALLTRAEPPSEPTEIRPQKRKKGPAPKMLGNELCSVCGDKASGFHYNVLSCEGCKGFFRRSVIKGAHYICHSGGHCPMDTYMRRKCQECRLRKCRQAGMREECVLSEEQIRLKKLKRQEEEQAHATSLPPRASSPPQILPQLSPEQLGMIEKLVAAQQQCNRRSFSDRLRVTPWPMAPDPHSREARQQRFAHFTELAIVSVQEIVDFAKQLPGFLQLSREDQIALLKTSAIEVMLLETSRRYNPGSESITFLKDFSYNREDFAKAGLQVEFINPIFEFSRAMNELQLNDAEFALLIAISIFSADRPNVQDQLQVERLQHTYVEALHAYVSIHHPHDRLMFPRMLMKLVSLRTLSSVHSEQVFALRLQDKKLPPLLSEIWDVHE
The experiment can be described thus: Agonist activity at LXRalpha LBD by HTRF cofactor peptide recruitment assay. The experiment is classed as functional.

For experiment [2], the target named is T2, Oxysterols receptor LXR-beta (Homo sapiens, UniProt P55055).
T2 sequence (P55055 whole entry): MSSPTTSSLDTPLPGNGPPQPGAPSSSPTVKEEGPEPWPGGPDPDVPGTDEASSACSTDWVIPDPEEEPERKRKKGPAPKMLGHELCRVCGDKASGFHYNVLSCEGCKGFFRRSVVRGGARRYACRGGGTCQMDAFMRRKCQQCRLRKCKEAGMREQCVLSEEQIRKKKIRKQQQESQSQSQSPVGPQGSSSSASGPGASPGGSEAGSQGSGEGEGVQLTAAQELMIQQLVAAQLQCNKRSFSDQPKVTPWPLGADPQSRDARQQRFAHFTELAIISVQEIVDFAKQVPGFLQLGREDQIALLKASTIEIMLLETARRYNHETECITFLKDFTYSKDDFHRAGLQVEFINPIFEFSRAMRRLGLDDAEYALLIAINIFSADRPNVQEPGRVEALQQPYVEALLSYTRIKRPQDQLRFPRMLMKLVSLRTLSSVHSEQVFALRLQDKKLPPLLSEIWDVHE
The experiment can be described thus: Agonist activity at LXRbeta LBD by HTRF cofactor peptide recruitment assay. The experiment is classed as functional. (TR-FRET usually uses a lanthanide donor and a delayed reading to cut background.)

Experiment [3] has as its target T2, Oxysterols receptor LXR-beta. In words: Activation of LXRbeta co-transfected in COS7 cells with RXRalpha by reporter transactivation assay. The experiment is classed as functional, cell-based, COS-7. The essentials:
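Cells exposed to vehicle or compound for 16 h; LXR reporter activation read as luciferase activity in cell lysate. EC50 derived from means of quadruplicate samples, single experiment.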

The subject of experiment [4] is THP-1. In words: Ratio of induction of ABCA1 gene expression in THP1 cells at 10 uM to control. The experiment is classed as functional, Homo sapiens.
Experiment [5] deals with THP-1. In words: Induction of cholesterol efflux in THP1 cells after 18 hrs. The conditions noted are these: Homo sapiens, THP-1, 18 h. The experiment is classed as functional, cell-based.
Another experiment concerns HepG2. The experiment can be described thus: Ratio of induction of lipogenesis in HepG2 cells at 10 uM to control after 24 hrs. The experiment is classed as functional, Homo sapiens.
In experiment [6] the test system is THP-1. In words: Ratio of induction of cholesterol efflux in THP1 cells at 10 uM to control after 18 hrs. The experiment is classed as functional, Homo sapiens.
The next experiment relates to HepG2 (Homo sapiens). The experiment can be described thus: Ratio of induction of SREBP1c gene expression in HepG2 cells at 10 uM to control.

The structures appear in SMILES notation. Some results are limits rather than exact numbers.

EC50 and Ratio data for ten compounds are collected here from ChEMBL document CHEMBL1139922, “Discovery and structure-activity relationship studies of indole derivatives as liver X receptor (LXR) agonists” (Bioorg Med Chem Lett, 2007).

As usually defined, the EC50 is the midpoint of the concentration-response curve. Lower therefore signals greater potency. On to `CC(C)(C)OC(=O)n1c(-c2ccc3c(c2)CC(NS(=O)(=O)c2ccccc2)C3)cc2ccccc21` (stereo unspecified), for which the EC50 in experiment [1] amounted to 1.5 µM; in experiment [2] it was 0.19 µM; in experiment [3], 0.065 µM; with THP-1 [5], 0.68 µM. Also, the Ratio with THP-1 [4] was 8.4; in the experiment on HepG2, 3.1; with THP-1 [6], 1.6; in the experiment with HepG2 (Homo sapiens) it was 3.1.

For `CC(C)(C)OC(=O)n1c(-c2ccc3c(c2)CC(NS(=O)(=O)c2c(F)cccc2F)C3)cc2ccccc21` (stereo unspecified), the EC50 in experiment [1] was 0.57 µM; in experiment [2] it was 0.09 µM; in experiment [3] it was 0.052 µM; with THP-1 [5], 0.21 µM. Moreover, the Ratio in the experiment with THP-1 [4] is recorded as 7.5; with HepG2, 3.2; in the experiment with THP-1 [6], 1.7; in the experiment with HepG2 (Homo sapiens), 3.

In experiment [2], `CC(C)(C)OC(=O)n1c(-c2ccc3c(c2)CC(NC(=O)c2ccccc2)C3)cc2ccccc21` (stereo unspecified) registered an EC50 of 0.19 µM.

Regarding `COc1ccccc1C(=O)NC1Cc2ccc(-c3cc4ccccc4n3C(=O)OC(C)(C)C)cc2C1` (stereo unspecified), the EC50 in experiment [2] was found to be 0.47 µM.

Consider `CC(C)(C)OC(=O)n1c(-c2ccc3c(c2)CC(NS(=O)(=O)c2cccs2)C3)cc2ccccc21` (stereo unspecified), for which the EC50 in experiment [1] is 0.54 µM; in experiment [2], 0.11 µM; in experiment [3], 0.363 µM; in the experiment with THP-1 [5] it was 0.57 µM. Also, the Ratio is given as 7.3 in the experiment on THP-1 [4], 1.7 with HepG2, 1.5 with THP-1 [6] and 2.9 in the experiment on HepG2 (Homo sapiens).

Turning to `CC(C)(C)OC(=O)n1c(-c2ccc3c(c2)CC(NS(=O)(=O)c2ccc(F)cc2)C3)cc2ccccc21` (stereo unspecified), the EC50 in experiment [1] came to 4.3 µM; in experiment [2], 0.46 µM; in experiment [3] it was 0.12 µM; in the experiment on THP-1 [5], 0.57 µM. The Ratio with THP-1 [4] is 11.4; in the experiment with HepG2, 2; with THP-1 [6] it was 1.7; in the experiment on HepG2 (Homo sapiens), 2.

Regarding `CC(C)(C)OC(=O)n1c(-c2ccc3c(c2)CC(NC(=O)c2ccccc2F)C3)cc2ccccc21` (stereo unspecified), a half-maximal response in experiment [2] (EC50) required 0.17 µM.

As for `CC(C)(C)OC(=O)n1c(-c2ccc3c(c2)CC(NS(=O)(=O)c2ccc(-c4ccon4)s2)C3)cc2ccccc21` (stereo unspecified), the EC50 was over 30 µM in experiment [1], 0.67 µM in experiment [2], 0.336 µM in experiment [3] and 0.59 µM in the experiment with THP-1 [5]. For the same compound, the Ratio in the experiment on THP-1 [4] was determined as 7.5; in the experiment with HepG2 it was 1.2; with THP-1 [6] it was 1.7; in the experiment with HepG2 (Homo sapiens), 2.1.

For `O=C(O)Cc1cccc(OCCCN(Cc2cccc(C(F)(F)F)c2Cl)CC(c2ccccc2)c2ccccc2)c1`, the 50% effective concentration (EC50) in experiment [1] amounted to 0.367 µM; in experiment [2], 0.035 µM; in the experiment with THP-1 [5], 0.01 µM. The Ratio is on record as 10.7 in the experiment on THP-1 [4], 2.7 in the experiment with HepG2, 1.8 in the experiment with THP-1 [6] and 5.2 in the experiment with HepG2 (Homo sapiens).

In the case of `O=S(=O)(c1ccccc1)N(CC(F)(F)F)c1ccc(C(O)(C(F)(F)F)C(F)(F)F)cc1` [T091317], the EC50 in the experiment on THP-1 [5] was found to be 0.033 µM.
